# Bioassay records from PubChem.
# NF-kB neuron act = NF-kB expression increase, human neuronal cells | NF-kB reporter expression; hits give high values | fold change at 12.5 µM | 190,000 tested, 1.6% active; in the data active means fold change above about 3.3
# APP 5'UTR act = activates APP 5'UTR luciferase reporter; 190,000 tested, 1% active; activation, % at 2 µM; AID 1276; SH-SY5Y APP 5'UTR luciferase reporter, luminescence; zero percent = DMSO vehicle wells;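 active means activation above a set limit, based on mean plus 3 SD of controls, cut at about 140% in these data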
# STAT3 act = activators of IL-6 induced STAT3 signaling | activation (% of control), % at 5.6 µM | U3A cells, IL-6 STAT3-luciferase reporter, luminescence; 100% = signal with IL-6 EC80 alone | AID 871 | 190,000 tested, 0.91% active;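 active means activation above the screen-wide mean of compound activation plus 3 SD, cut at about 130% in these data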;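 further: 0% = background luminescence of wells with medium and substrate only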
#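 Material: human U3A cells carrying STAT3-luciferase construct. Measured by: reporter luminescence signal. Timing: compound 1 h, then IL-6 6 h at 37 °C.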
# STAT1 inh = inhibitors of IFN-gamma induced STAT1 signaling; AID 920; NIH 3T3 STAT1-luciferase reporter, luminescence; 200,000 tested, 0.35% active; inhibition, % at 5.5 µM;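 active means inhibition above a set limit, the mean inhibition across all tested compounds plus 3 SD, cut at about 34% in these data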;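 further: 0% = IFN-gamma with DMSO and 100% = IFN-gamma with 300 µM nifuroxazide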
# STAT1 activator = increases IFN-gamma driven STAT1 reporter signal; NIH 3T3 STAT1-luciferase reporter, luminescence; 100% = IFN-gamma alone, no compound; activation (% of control), % at 5.5 µM; 200,000 tested, 2.6% active;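 active means activation above the screen-wide mean activation plus 3 SD, cut at about 130% in these data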;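 further: raw ratio to IFN-gamma control signal so 100% means no change and 0% no light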
# STAT3 blocker = inhibitors of IL-6 induced STAT3 signaling; U3A cells, IL-6 STAT3-luciferase reporter, luminescence; host cell line lacks STAT1; inhibition, % at 5.5 µM; 190,000 tested, 0.89% active;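 active means inhibition above the mean inhibition across all screened compounds plus 3 SD, cut at about 44% in these data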;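 further: 0% = DMSO only wells and 100% = 100 µM nifuroxazide control wells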
# STAT1 activ conf = confirmation of STAT1 signaling activators; 1,200 tested, 97% active; shares compounds with STAT1 activator; NIH 3T3 STAT1-luciferase reporter, IFN-gamma potentiation, luminescence; 100% = IFN-gamma EC80 alone, no compound; activation (% of control), % at 5.7 µM;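 active means activation above a set limit carried over from the earlier primary STAT1 screen, cut at about 140% in these data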;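 further: simple ratio to median IFN-gamma plus DMSO wells so 0% means no light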
# NFkB act = counter-screen for STAT1 activators: NF-kappaB activation | HEK293T NF-kB luciferase reporter, TNF-alpha stimulated, luminescence; 100% = TNF-alpha with vehicle only | 1,200 tested, 43% active | shares compounds with STAT1 activator | activation (% of control), % at 5.7 µM;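 active means activation above the mean of solvent-only control wells plus 3 SD, set per campaign, cut at about 130% in these data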;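 further: TNF-alpha given at a submaximal dose yielding about 80% of full reporter signal; values are well signal over median control so 100% means no change and 0% no light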
# STAT3 act 2 = activates human STAT3, counter-screen to STAT1 activators | shares compounds with STAT1 activator | U3A cells STAT3-luciferase reporter, IL-6, luminescence; cells lack STAT1; 100 = IL-6 alone, no compound effect | activation (% of control), % at 5.7 µM | 1,200 tested, 46% active | AID 1316;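 active means activation above the solvent-only control well mean plus 3 SD, set per plate batch, cut at about 110% in these data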;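 further: 0% = no luminescence and 100% = median IL-6 plus DMSO wells; higher means more STAT3 reporter activation so hits are non-selective activators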
# Numbers without * were called inactive; / = no result given. Rows were chosen to be rich in hits. Some 4.9% of all compounds tested hit in one or more screens of this group.
SMILES,NF-kB neuron act,APP 5'UTR act,STAT3 act,STAT1 inh,STAT1 activator,STAT3 blocker,STAT1 activ conf,NFkB act,STAT3 act 2
Cc1nc2cc3nc(C)sc3cc2s1,1.8,44,98,-23,120,8,/,/,/
CCC(C)c1ccc(NC(=O)C/C(C)=N/NC(=O)c2cnccn2)cc1 (stereo not drawn),1,15,106,-29,126,-10,/,/,/
CCOc1cc(/C=N/NC(=O)C(=O)NC)cc(Br)c1O,0.99,-7,103,-6,105,-5,/,/,/
COc1ccc2nc(Nc3ccc4c(c3)OCO4)sc2c1,2,75,91,-57,152*,12,162*,128,100
Cc1ccc(C(=O)COC(=O)c2ccc(Br)o2)cc1C,1.5,7,91,-14,113,14,/,/,/
CCOc1cccc(-c2nc3cc(C)ccc3o2)c1,1.8,64,116,-57,152*,-16,159*,122,128*
CC(=O)NC1C(=O)N=C(SCC(=O)Nc2cccc(Cl)c2)NC1=O (stereo not drawn),0.98,-18,109,4,96,-2,/,/,/
CC(C)(C)N1C(=O)c2ccc(C(=O)Nc3nccs3)cc2C1=O,2,-11,84,-59,154*,21,174*,126,117*
CC(C)(C)C(=O)Nc1ccc(C(=O)OC2CCCCC2)cc1,3.6*,133,128,-67,162*,-37,219*,145*,133*
CCOC(=O)c1[nH]c(C)c(C(=O)c2ccc(C)cc2)c1C,1.9,-95,100,-18,117,1,/,/,/
Cc1ccc(/C=N/NC(=O)c2ccccn2)s1,2.7,122,84,-61,154*,21,163*,115,96
O=C(Nc1ccc(N2CCCCC2)cc1)c1ccc(F)cc1,2.5,113,69,-68,162*,39,216*,130,102
Fc1ccc(-n2nnc(-c3ccnc4ccccc34)n2)cc1,4.8*,142*,/,-74,171*,/,203*,139*,117*
O=C(c1cc(-c2ccc(Cl)c(Cl)c2)on1)N1CCCC1,2,68,85,-2,103,19,/,/,/
Cc1cc(-c2cccs2)n[nH]1,0.97,20,93,2,99,14,/,/,/
Cc1cc(C)cc(Nc2ncc3c(n2)CCCC3=O)c1,2.9,163*,75,-58,154*,31,185*,106,107
C=CCn1c(SCC(N)=O)nc2scc(-c3ccc(C)o3)c2c1=O,2.8,167*,105,-62,155*,6,202*,138*,129*
CC(=O)c1ccc(NC(=O)Nc2ccncc2)cc1,0.8,19,90,0,100,19,/,/,/
O=S(=O)(N/N=C\c1ccc(-c2ccccc2Cl)o1)c1ccccc1,1,-2,93,2,97,11,/,/,/
O=C(Nc1ccn(Cc2ccc(Cl)cc2)n1)c1ccccc1,2.5,47,110,-60,151*,-7,152*,122,112*
